Key:
[1] = system: BT-474; assay: Cytotoxicity against human BT474 cells at 20 ug/mL by MTT assay; type: functional, cell-based
[2] = system: KATO3; assay: Cytotoxicity against human KATO3 cells at 20 ug/mL by MTT assay; type: functional, cell-based
[3] = system: CHAGO; assay: Cytotoxicity against human CHAGO cells at 20 ug/mL by MTT assay; type: functional, cell-based
[4] = system: SW-620; assay: Cytotoxicity against human SW620 cells at 20 ug/mL by MTT assay; type: functional, cell-based
[5] = system: HepG2; assay: Cytotoxicity against human HepG2 cells at 20 ug/mL by MTT assay; type: functional, cell-based
[6] = system: Plasmodium falciparum; assay: Antimalarial activity against multidrug-resistant Plasmodium falciparum K1; type: functional, organism-based
In short: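 In vitro microculture radioisotope assay against P. falciparum K1 (multidrug-resistant), parasites maintained in continuous culture; IC50 determined, dihydroartemisinin run as positive control.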

SMILES	Activity [1]	Activity [2]	Activity [3]	Activity [4]	Activity [5]	IC50 [6] [µM]
CCC[C@H]1C[C@H]2OC(=O)c3c(cc(OC)c(OC)c3O)[C@H]2O1 [MONOCERIN]	Not toxic	Not toxic	Not toxic	Not toxic	Not toxic	0.68
CC[C@@H](O)[C@@H]1C[C@@H]2OC(=O)c3c(cc(OC)c(OC)c3O)[C@@H]2O1	Not toxic	Not toxic	Not toxic	Not toxic	Not toxic	7.7
CC[C@@H](OC(C)=O)[C@@H]1C[C@@H]2OC(=O)c3c(cc(OC)c(OC)c3OC(C)=O)[C@@H]2O1	Not toxic	Not toxic	Not toxic	Not toxic	Not toxic	9.1
CCC[C@@H]1C[C@@H]2OC(=O)c3c(cc(OC)c(OC)c3OC(C)=O)[C@@H]2O1	Not toxic	Not toxic	Not toxic	Not toxic	Not toxic	0.82

— ChEMBL document CHEMBL1156663, “11-Hydroxymonocerin from the plant endophytic fungus Exserohilum rostratum” (J Nat Prod, 2008)
